From ChEMBL document CHEMBL3352384, “Synthesis and biological activity of new salicylanilide N,N-disubstituted carbamates and thiocarbamates” (Bioorg Med Chem, 2014) come the findings set out here.

≈ marks a conversion by molar mass, not a printed value. Bounds are passed on as bounds.

Data set [1] deals with Mycobacterium avium. The experiment in a line: Antimycobacterial activity against Isoniazid, rifampicin, ofloxacin and ethambutol-resistant Mycobacterium avium 330/88 assessed as complete growth inhibition after 14 days. Type of data set: functional. The note with it: 330/88, 336 h. The essentials:
(§1)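 M. tuberculosis 331/88 (H37Rv) inoculum diluted 10-3, M. avium 330/88 diluted 10-5. MIC is the lowest concentration giving complete growth inhibition. Isoniazid and p-aminosalicylic acid as references. Quadruplicate, repeated twice.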

Data set [2] relates to HepG2. Kind of data set: Cytotoxicity against human HepG2 cells assessed as reduction in cell viability after 24 hrs by MTS assay. Type of data set: cell-based. The note with it: HepG2, 24 h. The essentials:
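HepG2 hepatocellular carcinoma cells (passage 3–4) were grown in Eagle's MEM with 10% FBS, 1% L-glutamine and non-essential amino acids. Compounds were added from DMSO at eight concentrations in triplicate, with 10% DMSO as the 0% viability control. Viability was read by tetrazolium salt reduction (CellTiter 96 AQueous One). IC50 is the concentration reducing viability to 50% of control.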

The nature of data set [3]: Selectivity index, ratio of IC50 for human HepG2 cells to MIC for atypical mycobacteria. The method in brief:
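Selectivity index = HepG2 IC50 / MIC. HepG2 cells (passage 3–4) grown in Eagle's MEM with 10% FBS, L-glutamine and non-essential amino acids. Compounds added from DMSO, eight concentrations in triplicate, tetrazolium-reduction colorimetric read-out. IC50 is the concentration reducing viability to 50% of control; 10% DMSO as 0% viability.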

The test system of data set [4] is Mycobacterium kansasii. Kind of data set: Antimycobacterial activity against Mycobacterium kansasii 235/80 assessed as complete growth inhibition after 21 days. Particulars: 235/80, 504 h. Type of data set: functional. The essentials:
(§2)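 Dilutions of M. kansasii inoculum were 10-4 for strain 235/80 and 10-5 for clinical isolate 6509/96. MIC was the lowest concentration giving complete growth inhibition, run in quadruplicate and repeated twice.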

For data set [5], the system named is Mycobacterium kansasii. Kind of data set: Antimycobacterial activity against Mycobacterium kansasii 235/80 assessed as complete growth inhibition after 7 days. It is filed as functional. The note with it: 235/80, 168 h. The method in brief: as §2
A short description of data set [6]: Selectivity index, ratio of IC50 for human HepG2 cells to MIC for Mycobacterium tuberculosis H37Rv. Type of data set: toxicity, cell-based. The note with it: read-out: Selectivity Index. The essentials: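 Selectivity index = HepG2 IC50 / MIC. HepG2 cells (passage 3–4) grown in Eagle's MEM with 10% FBS, L-glutamine and non-essential amino acids. Compounds added from DMSO, eight concentrations in triplicate, tetrazolium-reduction colorimetric read-out.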

The subject of data set [7] is Mycobacterium kansasii. Kind of data set: Antimycobacterial activity against Mycobacterium kansasii 235/80 assessed as complete growth inhibition after 14 days. Type of data set: functional. The note with it: 235/80, 336 h. The method in brief: as §2
For data set [8], the system named is Mycobacterium tuberculosis. The experiment in a line: Antimycobacterial activity against Mycobacterium tuberculosis H37Rv 331/88 assessed as complete growth inhibition after 14 days. Type of data set: functional. The note with it: H37Rv 331/88, 336 h. The method in brief: as §1
The test system of data set [9] is Mycobacterium kansasii. The experiment in a line: Antimycobacterial activity against clinical isolate Mycobacterium kansasii 6509/96 assessed as complete growth inhibition after 14 days. Type of data set: functional. The note with it: 6509/96, 336 h. The method in brief:
as §2

A short description of data set [10]: Inhibition of Mycobacterium tuberculosis H37Rv isocitrate lyase assessed as glyoxylate phenyl hydrazone formation at 10 uM.
For data set [11], the system named is Mycobacterium tuberculosis. The experiment in a line: Antimycobacterial activity against Mycobacterium tuberculosis H37Rv 331/88 assessed as complete growth inhibition after 21 days. It is filed as functional. The note with it: H37Rv 331/88, 504 h. The essentials:
as §1

The subject of data set [12] is Mycobacterium kansasii. The experiment in a line: Antimycobacterial activity against clinical isolate Mycobacterium kansasii 6509/96 assessed as complete growth inhibition after 7 days. The note with it: 6509/96, 168 h. It is filed as functional. The essentials:
as §2

The subject of data set [13] is Mycobacterium kansasii. Kind of data set: Antimycobacterial activity against clinical isolate Mycobacterium kansasii 6509/96 assessed as complete growth inhibition after 21 days. Type of data set: functional. The note with it: 6509/96, 504 h. The essentials:
as §2

Data set [14] concerns Mycobacterium avium. Kind of data set: Antimycobacterial activity against Isoniazid, rifampicin, ofloxacin and ethambutol-resistant Mycobacterium avium 330/88 assessed as complete growth inhibition after 21 days. Particulars: 330/88, 504 h. Type of data set: functional. The essentials:
as §1

Broadly, the MIC is the lowest concentration found to suppress growth. One may read the IC50 as the concentration at which inhibition is half-maximal. For orientation: inhibition means the change of the read-out against control, counted positive when it falls. Turning to `CN(C(=O)Oc1ccccc1C(=O)Nc1ccccc1)c1ccccc1`, the MIC was greater than 1000 µM in data set [1]; 500 µM (≈ 173 µg/mL) in data set [4]; 250 µM (≈ 86.6 µg/mL) in [5]; 500 µM (≈ 173 µg/mL) in data set [7]; 250 µM (≈ 86.6 µg/mL) in data set [8]; 500 µM (≈ 173 µg/mL) in data set [9]. Moreover, the MIC is 250 µM (≈ 86.6 µg/mL) in data set [11], 250 µM (≈ 86.6 µg/mL) in [12], 1000 µM (≈ 346 µg/mL) in [13] and greater than 1000 µM in data set [14]. In addition, the IC50 in data set [2] worked out at 280 µM. The “Selectivity Index” value in data set [3] is “<=1.1”. In addition, in data set [6], the selectivity ratio came out at 1.1. Moreover, the inhibition in data set [10] was determined as 3%.
Take `Nc1ccc(C(=O)O)c(O)c1` [AMINOSALICYLIC ACID]: the minimal inhibitory concentration (MIC) is 32 µM (≈ 4.9 µg/mL) in data set [1]; greater than 1000 µM in data set [4]; 125 µM (≈ 19.1 µg/mL) in data set [5]; 1000 µM (≈ 153 µg/mL) in data set [7]; 62.5 µM (≈ 9.57 µg/mL) in [8]; 125 µM (≈ 19.1 µg/mL) in data set [9]. The MIC was found to be 62.5 µM (≈ 9.57 µg/mL) in data set [11], 32 µM (≈ 4.9 µg/mL) in data set [12], 500 µM (≈ 76.6 µg/mL) in data set [13] and 125 µM (≈ 19.1 µg/mL) in [14]. Besides, the IC50 in data set [2] was 2240 µM. The “Selectivity Index” value in data set [3] is listed as less than 2.2. The selectivity ratio in data set [6] was 35.8. Besides, in [10], the inhibition came out at 10%.
Regarding `CN(C)C(=O)Oc1ccc(Cl)cc1C(=O)Nc1ccc(Br)cc1`, the MIC worked out at 62.5 µM (≈ 24.9 µg/mL) in [1]; 125 µM (≈ 49.7 µg/mL) in data set [4]; 62.5 µM (≈ 24.9 µg/mL) in data set [5]; 125 µM (≈ 49.7 µg/mL) in [7]; 16 µM (≈ 6.36 µg/mL) in [8]; 62.5 µM (≈ 24.9 µg/mL) in [9]. Also, the MIC worked out at 16 µM (≈ 6.36 µg/mL) in data set [11], 62.5 µM (≈ 24.9 µg/mL) in [12], 62.5 µM (≈ 24.9 µg/mL) in data set [13] and 62.5 µM (≈ 24.9 µg/mL) in [14]. Also, the IC50 in data set [2] is 342 µM. Besides, the “Selectivity Index” value in data set [3] is listed as “<=5.5”. The selectivity ratio in data set [6] turned out to be 21.4. For the same compound, in [10], the inhibition was determined as 9%.
As to `O=C(Nc1ccc(F)cc1)c1cc(Cl)ccc1OC(=O)N(c1ccccc1)c1ccccc1`, the MIC in data set [1] stood at 250 µM (≈ 115 µg/mL); in data set [4] it was 62.5 µM (≈ 28.8 µg/mL); in data set [5], 62.5 µM (≈ 28.8 µg/mL); in [7], 62.5 µM (≈ 28.8 µg/mL); in data set [8], 250 µM (≈ 115 µg/mL); in [9], 125 µM (≈ 57.6 µg/mL). The MIC in data set [11] was 250 µM (≈ 115 µg/mL); in [12], 125 µM (≈ 57.6 µg/mL); in data set [13], 125 µM (≈ 57.6 µg/mL); in data set [14] it was 250 µM (≈ 115 µg/mL). The IC50 in [2] is greater than 100 µM. The inhibition in data set [10] is 22%.
In the case of `O=C(Nc1ccc(Br)cc1)c1cc(Cl)ccc1OC(=O)N(c1ccccc1)c1ccccc1`, the MIC in data set [1] was determined as 250 µM (≈ 130 µg/mL); in [4] it was 125 µM (≈ 65.2 µg/mL); in data set [5], 32 µM (≈ 16.7 µg/mL); in data set [7], 125 µM (≈ 65.2 µg/mL); in data set [8], 250 µM (≈ 130 µg/mL); in [9], 62.5 µM (≈ 32.6 µg/mL). Moreover, the MIC is 250 µM (≈ 130 µg/mL) in [11], 32 µM (≈ 16.7 µg/mL) in [12], 62.5 µM (≈ 32.6 µg/mL) in data set [13] and 250 µM (≈ 130 µg/mL) in data set [14]. Also, in [2], the 50% inhibitory concentration (IC50) was greater than 100 µM. Also, the inhibition in data set [10] was 19%.
For the compound `CN(C)C(=O)Oc1ccc(Cl)cc1C(=O)Nc1ccc(C(F)(F)F)cc1`, the MIC is 250 µM (≈ 96.7 µg/mL) in data set [1]; 250 µM (≈ 96.7 µg/mL) in [4]; 250 µM (≈ 96.7 µg/mL) in data set [5]; 250 µM (≈ 96.7 µg/mL) in data set [7]; greater than 1000 µM in [8]; 250 µM (≈ 96.7 µg/mL) in [9]. Moreover, the MIC in data set [11] is greater than 1000 µM; in [12], 250 µM (≈ 96.7 µg/mL); in [13] it was 250 µM (≈ 96.7 µg/mL); in data set [14], 250 µM (≈ 96.7 µg/mL). The IC50 in data set [2] amounted to 6510 µM. Also, the inhibition in [10] was determined as 11%.
On to `CN(C(=O)Oc1ccc(Cl)cc1C(=O)Nc1ccc(Cl)cc1)c1ccccc1`, for which the minimum inhibitory concentration (MIC) turned out to be 250 µM (≈ 104 µg/mL) in data set [1]; 125 µM (≈ 51.9 µg/mL) in [4]; 62.5 µM (≈ 26 µg/mL) in data set [5]; 125 µM (≈ 51.9 µg/mL) in data set [7]; 32 µM (≈ 13.3 µg/mL) in [8]; 62.5 µM (≈ 26 µg/mL) in data set [9]. The MIC was 32 µM (≈ 13.3 µg/mL) in [11], 32 µM (≈ 13.3 µg/mL) in data set [12], 125 µM (≈ 51.9 µg/mL) in data set [13] and 250 µM (≈ 104 µg/mL) in data set [14]. Moreover, the IC50 in data set [2] was found to be 289 µM. Moreover, the “Selectivity Index” value in data set [3] is “<=9”. For the same compound, the selectivity ratio in [6] was 9. For the same compound, the inhibition in [10] came to 17%.
